Measurements as given in ChEMBL document CHEMBL3526127, “Absorption, elimination, and metabolism of CS-1036, a novel α-amylase inhibitor in rats and monkeys, and the relationship between gastrointestinal distribution and suppression of glucose absorption” (Drug Metab Dispos, 2013).
Values belong to the compound of their own block, whether it stands above or below them.

Experiments:
[1] = test system: Stomach; test: Drug distribution in stomach of F344 rat treated with [14C]CS-1036 at 1 mg/kg, po administered as single dose after 2 to 8 hrs by scintillation counting method; type: ADME, organism-based; design: dose 1 mg/kg, route oral; conditions: in vivo
[2] = test system: Intestine; test: Drug distribution in intestine of F344 rat treated with [14C]CS-1036 at 1 mg/kg, po administered as single dose after 2 to 8 hrs by scintillation counting method; type: ADME, organism-based; design: dose 1 mg/kg, route oral; conditions: in vivo
[3] = Drug level in anaerobic culture broth of F344 rat cecal content treated with [14C]CS-1036 at 63.5 uCi/ml after 24 hrs at 35 degC by LC-MS/MS method; type: ADME; conditions: in vitro
[4] = Drug level in anaerobic culture broth of human feces derived anaerobic culture broth treated with [14C]CS-1036 at 63.5 uCi/ml after 24 hrs at 35 degC by LC-MS/MS method; type: ADME, tissue-based
[5] = Drug excretion in feces of cynomolgus monkey treated with [14C]CS-1036 at 3 mg/kg, po administered as single dose after 48 hrs by scintillation counting method; conditions: in vivo
[6] = Drug level in feces of F344 rat treated with [14C]CS-1036 by LC-MS/MS method; type: ADME, tissue-based; conditions: in vivo
[7] = Drug distribution in cecum of F344 rat treated with [14C]CS-1036 at 1 mg/kg, po administered as single dose after 6 to 8 hrs by scintillation counting method; type: ADME, organism-based, Caecum; design: dose 1 mg/kg, route oral; conditions: in vivo
[8] = Drug level in anaerobic culture broth of monkey feces derived anaerobic culture broth treated with [14C]CS-1036 at 63.5 uCi/ml after 24 hrs at 35 degC by LC-MS/MS method; conditions: cynomolgus monkey, in vivo
[9] = Drug metabolism in anaerobic culture broth of F344 rat cecal content assessed as N-acetyl [14C]CS-1036 formation at 63.5 uCi/ml after 24 hrs at 35 degC by LC-MS/MS method; type: ADME
[10] = Drug distribution in cecum of F344 rat treated with [14C]CS-1036 at 1 mg/kg, po administered as single dose by scintillation counting method; type: ADME, organism-based, Caecum; design: dose 1 mg/kg, route oral; conditions: in vivo, TDE = time-dependent effect
Procedure, shortened: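 [14C]-labelled drug (1 mg/kg, 42.4 µCi/kg) was given orally to fasted F344 rats (148–168 g, n = 3). Contents of stomach, duodenum+jejunum, ileum and cecum were washed out with water at 0.5–8 h, homogenized, solubilized and counted by liquid scintillation. Results are % of dose, mean ± S.D.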

[11] = test system: Cynomolgus monkey; test: Drug level in cynomolgus monkey treated with 1 mg/kg, po CS-1036 administered as single dose assessed as ratio of molar based AUClast by LC-MS/MS method relative to CS-1036; type: ADME, organism-based, Macaca fascicularis; design: dose 1 mg/kg, route oral; conditions: in vivo
[12] = test system: Rattus norvegicus; test: Drug level in F344 rat treated with 10 mg/kg, iv CS-1036 administered as single dose assessed as ratio of molar based AUClast by LC-MS/MS method relative to CS-1036; type: ADME, organism-based; design: dose 10 mg/kg, route intravenous; conditions: in vivo
[13] = test system: Cynomolgus monkey; test: Drug level in cynomolgus monkey treated with 10 mg/kg, po CS-1036 administered as single dose assessed as ratio of molar based AUClast by LC-MS/MS method relative to CS-1036; type: ADME, organism-based, Macaca fascicularis; design: dose 10 mg/kg, route oral; conditions: in vivo
[14] = Drug level in urine of F344 rat treated with [14C]CS-1036 by LC-MS/MS method; type: ADME, tissue-based; conditions: in vivo
[15] = test system: Rattus norvegicus; test: Drug level in F344 rat treated with 3 mg/kg, po CS-1036 administered as single dose assessed as ratio of molar based AUClast by LC-MS/MS method relative to CS-1036; type: ADME, organism-based; design: dose 3 mg/kg, route oral; conditions: in vivo
[16] = Drug excretion in urine of cynomolgus monkey treated with [14C]CS-1036 at 3 mg/kg, po administered as single dose after 48 hrs by scintillation counting method; conditions: in vivo
[17] = Drug excretion in urine of F344 rat treated with [14C]CS-1036 at 1 mg/kg, po administered as single dose after 24 hrs by scintillation counting method; type: ADME, organism-based; design: dose 1 mg/kg, route oral; conditions: in vivo
[18] = species on record: Mus musculus; test: Inhibition of glycogen phosphorylase in ob/ob mouse; type: functional, organism-based
[19] = Oral bioavailability in rat at 10 mg/kg; type: ADME, organism-based; conditions: in vivo
[20] = test system: Cynomolgus monkey; test: Drug level in cynomolgus monkey treated with 3 mg/kg, po CS-1036 administered as single dose assessed as ratio of molar based AUClast by LC-MS/MS method relative to CS-1036; type: ADME, organism-based, Macaca fascicularis; design: dose 3 mg/kg, route oral; conditions: in vivo
[21] = test system: Rattus norvegicus; test: Drug level in F344 rat treated with 0.3 mg/kg, po CS-1036 administered as single dose assessed as ratio of molar based AUClast by LC-MS/MS method relative to CS-1036; type: ADME, organism-based; design: dose 0.3 mg/kg, route oral; conditions: in vivo
[22] = test system: Rattus norvegicus; test: Drug level in F344 rat treated with 3 mg/kg, iv CS-1036 administered as single dose assessed as ratio of molar based AUClast by LC-MS/MS method relative to CS-1036; type: ADME, organism-based; design: dose 3 mg/kg, route intravenous; conditions: in vivo
[23] = Drug distribution in cecum of F344 rat treated with [14C]CS-1036 at 1 mg/kg, po administered as single dose after 8 hrs by scintillation counting method; type: ADME, organism-based, Caecum; design: dose 1 mg/kg, route oral; conditions: in vivo
[24] = Drug level in urine of po dosed F344 rat treated with [14C]CS-1036 by LC-MS/MS method; type: ADME, organism-based; conditions: in vivo
[25] = Drug level in urine of po dosed monkey treated with [14C]CS-1036 by LC-MS/MS method; conditions: cynomolgus monkey, in vivo
[26] = Cmax in rat at 10 mg/kg, po; type: ADME, organism-based; design: dose 10 mg/kg, route oral; conditions: in vivo
[27] = test system: Rattus norvegicus; test: Drug level in F344 rat treated with 1 mg/kg, po CS-1036 administered as single dose assessed as ratio of molar based AUClast by LC-MS/MS method relative to CS-1036; type: ADME, organism-based; design: dose 1 mg/kg, route oral; conditions: in vivo
[28] = test system: Rattus norvegicus; test: Drug level in F344 rat treated with 10 mg/kg, po CS-1036 administered as single dose assessed as ratio of molar based AUClast by LC-MS/MS method relative to CS-1036; type: ADME, organism-based; design: dose 10 mg/kg, route oral; conditions: in vivo

Drug metabolism [1]: metabolite_not_detected
Drug metabolism [2]: metabolite_not_detected
Drug metabolism [3]: metabolite_detected
Drug metabolism [4]: metabolite_detected
Drug excretion [5]: 17.8%
Drug metabolism [6]: metabolite_detected
Drug uptake [7]: 1.7%
Drug metabolism [8]: metabolite_detected
SMILES: CC(=O)N1C[C@@H](O)[C@H](O)[C@H]1CO

Drug metabolism [3]: metabolite_detected
Drug metabolism [9]: metabolite_detected
SMILES: CC(=O)N1C[C@@H](O)[C@H](O[C@H]2O[C@H](CO)[C@@H](O[C@@H]3O[C@H](C)[C@@H](O)[C@H](O)[C@H]3O)[C@H](O)[C@H]2O)[C@H]1CO

Drug uptake [10]: tde
Drug uptake [11]: 60.8%
Drug uptake [12]: 0.0172%
Drug uptake [13]: 62.5%
Drug uptake [1]: < 1%
Drug metabolism [14]: metabolite_detected
Drug uptake [2]: < 1%
Drug uptake [15]: 49.9%
Drug excretion [16]: 2.2%
Drug metabolism [3]: metabolite_detected
Drug excretion [17]: 5.3%
Drug metabolism [4]: metabolite_detected
Ki [18]: 392 nM
Drug excretion [5]: 9.7%
bioavailability [19]: 89%
Drug uptake [20]: 83.5%
Drug uptake [21]: 22.1%
Drug metabolism [6]: metabolite_detected
Drug uptake [22]: 0.00672%
Drug uptake [23]: 7.1%
Drug metabolism [24]: metabolite_detected
Drug metabolism [25]: metabolite_detected
Cmax [26]: < 300 nM
Drug metabolism [8]: metabolite_detected
Drug uptake [27]: 73.4%
Drug uptake [28]: 32.2%
SMILES: OC[C@H]1NC[C@@H](O)[C@@H]1O
